Test results reported in ChEMBL document CHEMBL6078712, “Triterpenoid phthalimides as selective anti-cancer agents targeting mitochondrial apoptosis” (Eur J Med Chem, 2025).
The source made the active and inactive calls. The calls are words filed in the database; no cut-off is given here.

What was measured:
[1] = Stability in human plasma assessed as compound remaining at 2 uM incubated for 120 mins by RF-MS analysis; format: ADME, cell-free; settings: read-out: Stability
Method in brief: (§1)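 Human plasma stability, plasma protein binding and liver microsome stability, each run in triplicate. Error deviations below 10 %.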

CCRF-CEM [2] = assay: Induction of cell cycle arrest in human CCRF-CEM cells assessed as downregulation of Cyclin A expression at 5 times IC50 incubated for 24 hrs by Western blotting analysis; format: functional, cell-based
Method in brief: (§2)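 30 µg protein per lane on SDS-PAGE, transferred to nitrocellulose, blocked in 5 % BSA/TBS-Tween. Primary antibodies overnight at 4 °C (Akt, P-Akt Ser473, STAT-3, caspase-3, PARP, cyclin D, cyclin A, Bcl-xL, Bak, Bid, Bim), then HRP secondary and ECL detection. GAPDH as loading control.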

CCRF-CEM [3] = assay: Inhibition of RNA synthesis in human CCRF-CEM cells at 5 times IC50 incubated for 24 hrs by BrU incorporation based flow cytometry; format: functional
Method in brief: (§3)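 Fixed in 1 % paraformaldehyde/0.05 % NP-40 (15 min at room temperature, then 4 °C overnight). Stained with cross-reacting anti-BrdU plus FITC secondary (45 min each), then PI/RNase A. Flow cytometry; % BrU-positive cells.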

[4] = Cytotoxicity against human K562-Tax cells assessed as inhibition of cell growth incubated for 72 hrs by MTS assay; format: functional, cell-based
Method in brief: (§4)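 MTS assay on eight human cancer lines and two non-tumour fibroblast lines. IC50 is the concentration that inhibits cell growth by 50 %. SD typically up to 15 % of the mean.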

CCRF-CEM [5] = assay: Induction of apoptosis in human CCRF-CEM cells assessed as early apoptotic cells at 1 times IC50 incubated for 24 hrs by Annexin V-FITC and PI staining based flow cytometric analysis (reference value: 2.1 %); format: functional
Method in brief: (§5)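 Washed in Ca2+-containing binding buffer, then stained 15 min at room temperature in the dark with Annexin V-FITC and propidium iodide (PI at half the kit-recommended level). Read at once by flow cytometry with a 488 nm laser, ≥10,000 cells. Debris excluded; quadrants viable, early apoptotic, late apoptotic/necrotic, necrotic. Three independent experiments.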

CCRF-CEM [6] = assay: Induction of apoptosis in human CCRF-CEM cells assessed as viable cells at 1 times IC50 incubated for 24 hrs by Annexin V-FITC and PI staining based flow cytometric analysis (reference value: 97.4 %); format: functional; method in brief: as §5
CCRF-CEM [7] = assay: Induction of apoptosis in human CCRF-CEM cells assessed as necrotic cells at 1 times IC50 incubated for 24 hrs by Annexin V-FITC and PI staining based flow cytometric analysis (reference value: 0.4 %); format: functional; method in brief: as §5
A549 = assay: Cytotoxicity against human A549 cells assessed as inhibition of cell growth incubated for 72 hrs by MTS assay; format: functional, cell-based; settings: A549, 72 h; method in brief: as §4
CCRF-CEM [8] = assay: Inhibition of DNA synthesis in human CCRF-CEM cells at 5 times IC50 incubated for 24 hrs by BrdU incorporation based flow cytometry; format: functional
Method in brief: (§6)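 Fixed in ice-cold 70 % ethanol, DNA denatured in 2 M HCl for 30 min, neutralised with borax. Stained with anti-BrdU plus FITC secondary, then PI/RNase A for 1 h. Flow cytometry; % BrdU-positive cells.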

[9] = Plasma protein binding in human assessed as fraction bound at 10 uM incubated for 4 hrs by rapid equilibrium dialysis based RF-MS analysis; format: ADME, cell-free; settings: read-out: PPB (converted); method in brief: as §1
CCRF-CEM [10] = assay: Induction of apoptosis in human CCRF-CEM cells assessed as late apoptotic cells at 5 times IC50 incubated for 24 hrs by Annexin V-FITC and PI staining based flow cytometric analysis (reference value: 0.4 %); format: functional; method in brief: as §5
Mitochondrial membrane = assay: Induction of mitochondrial membrane potential depolarization in human CCRF-CEM cells assessed as fold increase in fluorescence intensity incubated for 24 hrs by JC-1 staining based flow cytometry; format: cell membranes
[11] = Cytotoxicity against human MRC5 cells assessed as inhibition of cell growth incubated for 72 hrs by MTS assay; format: toxicity, cell-based; method in brief: as §4
CCRF-CEM [12] = assay: Induction of apoptosis in human CCRF-CEM cells assessed as upregulation of BID expression at 1 to 5 times IC50 incubated for 24 hrs by Western blotting analysis; format: functional, cell-based; method in brief: as §2
CEM-DNR = assay: Cytotoxicity against human CEM-DNR cells assessed as inhibition of cell growth incubated for 72 hrs by MTS assay; format: functional, cell-based; method in brief: as §4
CCRF-CEM [13] = assay: Cytotoxicity against human CCRF-CEM cells assessed as inhibition of cell growth incubated for 72 hrs by MTS assay; format: functional, cell-based; method in brief: as §4
[14] = Stability in human plasma assessed as compound remaining at 2 uM incubated for 30 mins by RF-MS analysis; format: ADME, cell-free; settings: read-out: Stability; method in brief: as §1
CCRF-CEM [15] = assay: Induction of apoptosis in human CCRF-CEM cells assessed as viable cells at 5 times IC50 incubated for 24 hrs by Annexin V-FITC and PI staining based flow cytometric analysis (reference value: 97.4 %); format: functional; method in brief: as §5
HCT 116 TP53(-/-) = assay: Cytotoxicity against human HCT116-p53-null cells assessed as inhibition of cell growth incubated for 72 hrs by MTS assay; format: functional, cell-based; method in brief: as §4
CCRF-CEM [16] = assay: Inhibition of DNA synthesis in human CCRF-CEM cells at 1 times IC50 incubated for 24 hrs by BrdU incorporation based flow cytometry; format: functional; method in brief: as §6
[17] = Stability in human plasma assessed as compound remaining at 2 uM incubated for 15 mins by RF-MS analysis; format: ADME, cell-free; settings: read-out: Stability; method in brief: as §1
K562 = assay: Cytotoxicity against human K562 cells assessed as inhibition of cell growth incubated for 72 hrs by MTS assay; format: functional, cell-based; settings: K562, 72 h; method in brief: as §4
[18] = Stability in human plasma assessed as compound remaining at 2 uM incubated for 60 mins by RF-MS analysis; format: ADME, cell-free; settings: read-out: Stability; method in brief: as §1
CCRF-CEM [19] = assay: Induction of apoptosis in human CCRF-CEM cells assessed as early apoptotic cells at 5 times IC50 incubated for 24 hrs by Annexin V-FITC and PI staining based flow cytometric analysis (reference value: 2.1 %); format: functional; method in brief: as §5
[20] = Metabolic stability in human liver microsomes assessed as parent compound remaining at 2 uM incubated for 60 mins in presence of NADPH by RF-MS analysis; format: ADME, Microsome; settings: read-out: Stability; method in brief: as §1
CCRF-CEM [21] = assay: Induction of apoptosis in human CCRF-CEM cells assessed as downregulation of BCL-XL expression at 5 times IC50 incubated for 24 hrs by Western blotting analysis; format: functional, cell-based; method in brief: as §2
[22] = Metabolic stability in human liver microsomes assessed as parent compound remaining at 2 uM incubated for 30 mins in presence of NADPH by RF-MS analysis; format: ADME, Microsome; settings: read-out: Stability; method in brief: as §1
U2OS = assay: Cytotoxicity against human U2OS cells assessed as inhibition of cell growth incubated for 72 hrs by MTS assay; format: functional, cell-based; method in brief: as §4
CCRF-CEM [23] = assay: Induction of apoptosis in human CCRF-CEM cells assessed as necrotic cells at 5 times IC50 incubated for 24 hrs by Annexin V-FITC and PI staining based flow cytometric analysis (reference value: 0.4 %); format: functional; method in brief: as §5
CCRF-CEM [24] = assay: Inhibition of RNA synthesis in human CCRF-CEM cells at 1 times IC50 incubated for 24 hrs by BrU incorporation based flow cytometry; format: functional; method in brief: as §3
[25] = Cytotoxicity against human BJ cells assessed as inhibition of cell growth incubated for 72 hrs by MTS assay; format: toxicity, cell-based; method in brief: as §4
[26] = Metabolic stability in human liver microsomes assessed as parent compound remaining at 2 uM incubated for 15 mins in presence of NADPH by RF-MS analysis; format: ADME, Microsome; settings: read-out: Stability; method in brief: as §1
CCRF-CEM [27] = assay: Induction of apoptosis in human CCRF-CEM cells assessed as upregulation of BIM expression at 1 to 5 times IC50 incubated for 24 hrs by Western blotting analysis; format: functional, cell-based; method in brief: as §2
HCT-116 = assay: Cytotoxicity against human HCT-116 cells assessed as inhibition of cell growth incubated for 72 hrs by MTS assay; format: functional, cell-based; settings: HCT-116, 72 h; method in brief: as §4
CCRF-CEM [28] = assay: Induction of apoptosis in human CCRF-CEM cells assessed as late apoptotic cells at 1 times IC50 incubated for 24 hrs by Annexin V-FITC and PI staining based flow cytometric analysis (reference value: 0.4 %); format: functional; method in brief: as §5

In the case of `CC1(C)[C@@H](O)CC[C@]2(C)[C@H]3CC[C@@H]4[C@H]5[C@H](c6cc7c(c(-c8ccccc8)c6)C(=O)N(c6ccccc6)C7=O)CC[C@]5(C(=O)O)CC[C@@]4(C)[C@]3(C)CC[C@@H]12`, the remaining at 2 h, 2 µM [1] is reported as 89%, the Activity (CCRF-CEM [2]) is reported as “Active” and the “inhibition (INH)” value (CCRF-CEM [3]) is reported as 16.1%. For the same compound, the IC50 [4] was 23.1 µM, the Activity (CCRF-CEM [5]) was 5.4% and the Activity (CCRF-CEM [6]) was 90.7%. The Activity (CCRF-CEM [7]) was 0%, the IC50 (A549) was > 50 µM and the “inhibition (INH)” value (CCRF-CEM [8]) was 37.8%. The fraction unbound at 4 h, 10 µM [9] was 0.231, the Activity (CCRF-CEM [10]) was 4.5% and the Activity (Mitochondrial membrane) was “Dose-dependent-effect”. The IC50 at 72 h [11] was > 50 µM, the Activity (CCRF-CEM [12]) was “Active” and the IC50 (CEM-DNR) was 20 µM. The IC50 (CCRF-CEM [13]) was 5.18 µM, the remaining at 0.5 h, 2 µM [14] was 95% and the Activity (CCRF-CEM [15]) was 90.4%. For the same compound, the IC50 (HCT 116 TP53(-/-)) was > 50 µM, the “inhibition (INH)” value (CCRF-CEM [16]) was 35.2% and the remaining at 0.25 h, 2 µM [17] was 96%. For the same compound, the IC50 (K562) was > 50 µM, the remaining at 1 h, 2 µM [18] was 100% and the Activity (CCRF-CEM [19]) was 5.1%. The remaining at 1 h, 2 µM [20] was 79%, the Activity (CCRF-CEM [21]) was “Active” and the remaining at 0.5 h, 2 µM [22] was 87%. The IC50 (U2OS) was 25.9 µM, the Activity (CCRF-CEM [23]) was 0% and the “inhibition (INH)” value (CCRF-CEM [24]) was 28.4%. For the same compound, the IC50 at 72 h [25] was > 50 µM, the remaining at 0.25 h, 2 µM [26] was 92% and the Activity (CCRF-CEM [27]) was “Active”. It also gave an IC50 (HCT-116) of 29.4 µM and an Activity (CCRF-CEM [28]) of 3.9%.
